Most compounds without a hit are left out; they make up all but 1.5% or so of the library.
aDG glyco act = alpha-DG glycosylation activation | actives 0.22% (n = 360,000) | Pro5-aDG cells, alpha-DG glycosylation AlphaScreen (IIH6); 0% Pro5, 100% B10-LARGE cell signal | activation, % at 10 µM;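 active = activation of at least 8% versus controls, or a plate z-score of at least 8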;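 also: Pro5 are CHO cells carrying HIG-tagged alpha-DG that lacks glycosylation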
Rev-erbA mod = modulates human Rev-erb alpha binding to DNA; P20393; Rev-erbα–FITC-DNA binding, fluorescence polarization, 90 min; activity, % at 10 µM; actives 0.79% (n = 370,000); AID 1259318;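 active = activity above about 14%, limit read from the data; passing the limit was not always enough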;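 also: 0% = DMSO wells with 35 nM protein and 100% = DMSO wells with 750 nM protein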
HNF4A DNA FP = change in binding of human HNF4 alpha to DNA. P41235. HNF4a-FITC DNA binding, fluorescence polarization, 1 h. activity change, % at 10 µM. actives 0.3% (n = 360,000). AID 1224865; in the data active = activity change above about 30%, passing the limit was not always enough
Target sequence (P41235 whole entry, looked up): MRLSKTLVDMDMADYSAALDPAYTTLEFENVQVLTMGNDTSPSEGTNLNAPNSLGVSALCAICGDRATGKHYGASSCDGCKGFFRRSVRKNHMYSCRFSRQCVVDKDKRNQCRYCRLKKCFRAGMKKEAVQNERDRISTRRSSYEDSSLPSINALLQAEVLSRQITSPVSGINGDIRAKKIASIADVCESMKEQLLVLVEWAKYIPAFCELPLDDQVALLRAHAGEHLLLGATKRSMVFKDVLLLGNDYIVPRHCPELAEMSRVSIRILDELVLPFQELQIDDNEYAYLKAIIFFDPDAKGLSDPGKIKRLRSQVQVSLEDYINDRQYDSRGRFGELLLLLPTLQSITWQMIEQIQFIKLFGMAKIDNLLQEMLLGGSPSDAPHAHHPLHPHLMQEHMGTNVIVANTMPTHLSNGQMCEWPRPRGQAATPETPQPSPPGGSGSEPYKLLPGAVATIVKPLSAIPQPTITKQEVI
CSN deneddyl inh = blocks human CSN-mediated cullin deneddylation; Purified CSN, SCF-Nedd8-OG deneddylation, fluorescence polarization; inhibition, % at 12.5 µM; actives 0.38% (n = 360,000); AID 651999;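 active = pattern-corrected inhibition above about 35%, with an unprinted fluorescence ratio check between 0.5 and 1.5, limit read from the data, passing the limit was not always enough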;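 also: 0% = enzyme with substrate and 100% = substrate without enzyme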
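Test system: purified human Csn5 enzyme expressed in HEK293T cells. Amount: 0.24 nM enzyme. Reagent: SCFSkp2-Nedd8OG substrate at 10 nM final. Schedule: 90 min incubation of compound, enzyme and substrate at room temperature. Detection: fluorescence polarization. Read-out: % inhibition of substrate cleavage by Csn5.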
NR1D1 mod conf = confirmation of modulators of human Rev-erb alpha DNA binding; activation, % at 25 µM; actives 61% (n = 3,000); Rev-erb alpha FITC-DNA binding, fluorescence polarization, 90 min; AID 1259319; shares compounds with Rev-erbA mod;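 active = activation at or above a set limit, or at least 3 SD above the negative control mean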;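 also: 0% = 35 nM protein with DMSO and 100% = 750 nM protein high control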
RORg counter = counter-screen for Rev-erb alpha modulators: RORgamma DNA binding; shares compounds with Rev-erbA mod; purified RORgamma protein-FITC-DNA binding, fluorescence polarization; IC50, µM; actives 8% (n = 910); AID 1259320;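 active = Compounds whose fitted half-maximal concentration for disrupting protein-DNA binding is below 10 micromolar; the record names Rev-erb in its text, so the target is in doubt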
The depositor's hits bear a star; i = inactive; · = no result given.

SMILES | aDG glyco act | Rev-erbA mod | HNF4A DNA FP | CSN deneddyl inh | NR1D1 mod conf | others
COC(=O)Nc1nc(-c2ccccc2)c(C(=O)c2ccc(Cl)cc2)s1 | 0 | 30* | -2 | -5 | 31*
Cc1cc(C)c2nc(NC(=O)c3ccc(OCC4CCCO4)cc3)sc2c1 (stereo not drawn) | 5 | 12 | 2 | 4 | ·
COc1cc(-n2c(C)nc3cc(C(=O)N4CCN(C(C)=O)CC4)ccc32)cc(OC)c1OC | · | 6 | · | · | ·
CCOC(=O)[C@]12CCCC=C1N(Cc1ccc(OC)cc1)C(=O)[C@@H]2CC(=O)NCc1ccc(C)o1 | · | 3 | · | · | ·
O=C(OCCN1C(=O)c2cccc3c(N4CCOCC4)ccc(c23)C1=O)c1ccccc1Cl | 2 | 40* | 17 | -13 | 56* | RORg counter=>40
Cc1csc2ncc(C(=O)Nc3ccc4c(c3)OCCO4)c(=O)n12 | 0 | 28* | 2 | 2 | 14*
Cc1nc(SCC(=O)Nc2ccccc2)c2oc3ccccc3c2n1 | 0 | 781* | -2 | -4 | 666* | RORg counter=>40
Cc1ccc2cc(CN(c3ccccc3)S(=O)(=O)c3ccccc3)c(=O)[nH]c2c1 | 0 | 31* | -1 | 0 | 5
CC(=O)Nc1cccc(C(C)C2=CCCCC2)c1 (stereo not drawn) | · | 0 | · | · | ·
COc1cccc(CNC(=O)Cn2c(=O)c3cccn3c3ccccc32)c1 | 0 | 19* | 1 | 3 | -4
C=CCN1[C@@H](C)COc2cccc(N3CCSCC3)c2S1(=O)=O | · | 0 | · | · | ·
COc1ccc2cc(C#N)c(Nc3cccc(F)c3)nc2c1 | 0 | 55* | 1 | 0 | 42* | RORg counter=>40
Cc1sc2nc(N3CCOCC3)[nH]c(=O)c2c1-c1ccccc1 | 0 | 94* | 0 | 2 | 128* | RORg counter=>40
O=C(/C=C/c1cccc2ccccc12)NCCC1=CCCCC1 | 1 | 29* | 1 | 2 | 38* | RORg counter=>40
COc1ccc2oc(=O)c(-c3cn4ccc(C)cc4n3)cc2c1 | 0 | 76* | 8 | -5 | 14
OCCN1CCCC12CCC(c1ccccc1)CC2 (stereo not drawn) | · | -1 | · | · | ·
COc1ccc2c(COC(=O)CCS(=O)(=O)c3ccccc3)cc(=O)oc2c1 | 0 | · | 5 | 5 | ·
CN(C(=O)CNC(=O)c1ccccc1OCC(=O)Nc1ccc(Br)cc1)c1ccccc1 | · | 5 | · | · | ·
CCOc1ccccc1-c1nc(-c2ccc(NC(=O)Cc3ccc(OC)cc3)cc2)no1 | 0 | 43* | -1 | 7 | 70* | RORg counter=>40
CCC(C)NC(=O)Cc1c(OC)ccc2cc(Br)ccc12 (stereo not drawn) | 0 | 23* | 2 | -3 | 40* | RORg counter=>40
CN(C)c1ccc(/C=C/c2ccc3ccccc3[n+]2C)cc1 | 4 | -9 | 12 | 9 | ·
Cc1ccc(-n2c(SCc3cccc4ccccc34)nnc2-c2ccccn2)cc1 | · | 7 | · | · | ·
C[C@H](O)[C@@H]1CN2CCc3c([nH]c4c(-c5ccc6c(c5)OCO6)cccc34)[C@@H]2C[C@@H]1N(C)C(=O)c1ccccc1F | · | 1 | · | · | ·
CCc1cc2c(=O)[nH]c(Cc3ccccc3)nc2s1 | 0 | 1 | 1 | 9 | ·
O=C(CCCn1c(=O)c2cccn2c2cccnc21)NCc1cccc(Br)c1 | 0 | 45* | -1 | 3 | 19*
SMILES | aDG glyco act | Rev-erbA mod | HNF4A DNA FP | CSN deneddyl inh | NR1D1 mod conf | others
COc1ccc(S[C@]2(C(=O)N3CCN(c4ncccn4)CC3)CC(=O)N(C(=O)c3ccccc3)[C@@H]2c2ccc(OC)cc2)cc1 | · | 6 | · | · | ·
COc1ccc2nc(SCc3cccnc3)c(C#N)cc2c1 | 1 | 86* | 3 | -3 | 56* | RORg counter=i
C=CCn1c(SCCNC(C)=O)nc2cc(-c3ccccc3)sc2c1=O | 0 | 49* | 2 | -5 | 54* | RORg counter=>40
Cc1cc(C)c2c(n1)sc1c(-c3ccccc3)c(C#N)c(N)nc12 | 0 | 23* | -2 | -6 | 4
CC1CC(C)CN(S(=O)(=O)c2ccc3c(c2)n(C)c(=O)c(=O)n3C)C1 (stereo not drawn) | 0 | 66* | -2 | -2 | 0
CC(NCc1ccco1)C(=O)N1CCOCC1 (stereo not drawn) | · | 5 | · | · | ·
CCOc1ncccc1C(=O)Nc1ccc(F)c(Cl)c1 | 0 | -3 | 1 | 0 | ·
CCc1nnc(NC(=O)CSc2nc3cc4c(cc3cc2C)OCCO4)s1 | 0 | 47* | 3 | -3 | 47* | RORg counter=>40
O=C(CC1CCCC1)N1CC[C@H]2[C@H](CCCN2Cc2ccc(F)cc2)C1 | · | 9 | · | · | ·
COc1ccccc1CNS(=O)(=O)c1c(C)nc2sccn2c1=O | 0 | 2 | -4 | -1 | ·
O=C(NCc1cccs1)C1CCC(CNS(=O)(=O)c2cccc3cccnc23)CC1 (stereo not drawn) | · | 2 | · | · | ·
Cc1cc(Br)cn2c(Cc3cccc(F)c3)c(-c3ccc(C#N)cc3)nc12 | 0 | 27* | 20 | 8 | 13*
Cc1cc(C)c2c(=O)[nH]c(SCC(=O)c3ccc(F)c(C)c3)nc2n1 | 0 | 35* | 4 | 12 | 24*
CCOC(=O)c1c(NC(=O)CSc2nc3ccccc3c(=O)n2-c2ccccc2)sc(C(C)=O)c1C | 0 | 140* | 12 | 9 | 15
CCOC(=O)c1c(NC(=O)CN2C(=O)NC3(CCC(CC)CC3)C2=O)sc(C)c1-c1ccc(C)cc1 (stereo not drawn) | 0 | 10 | -1 | 2 | ·
CCOc1ncccc1C(=O)Nc1ccc(Cl)c(S(=O)(=O)N2CCCC2)c1 | 0 | 33* | 2 | 0 | 19*
COC(=O)c1ccc(CSc2ncnc3ccccc23)o1 | 0 | -1 | -3 | 2 | ·
CCCN=C(C)c1c(-c2ccccc2)[nH]n(-c2nc3ccccc3s2)c1=O | 0 | 58* | 7 | 4 | 40* | RORg counter=8.5*
O=C(CCc1nc2sc3c(c2c(=O)[nH]1)CCCC3)Nc1cccc(Cl)c1 | 0 | 30* | 1 | 11 | 21*
CN(C(=O)COC(=O)c1cc(-c2ccc(Cl)s2)nc2ccccc12)C1CCS(=O)(=O)C1 (stereo not drawn) | 0 | 51* | 2 | -5 | 13
CC(OC(=O)c1cc2c(ccc3ccccc32)oc1=O)c1nc2ccccc2s1 (stereo not drawn) | 0 | 54* | 6 | -3 | 33* | RORg counter=>40
O=C(OCc1cn(Cc2ccccc2C(F)(F)F)nn1)N1CCOCC1 | · | 6 | · | · | ·
COc1ccc(CNC(=O)CS(=O)(=O)Cc2nc(-c3cccc(OC)c3)oc2C)cc1 | 0 | 25* | -1 | -1 | 22*
O=C[C@H](O)[C@@H](O)[C@H](O)[C@H](O)CO | · | 3 | · | · | ·
O=S(=O)(c1ccccc1)c1nc(-c2ccccc2)oc1N1CCCCC1 | 0 | -4 | -3 | 1 | ·
CCc1ccccc1NC(=O)c1nnn(CC(=O)Nc2cccc(C)c2C)c1N | 0 | 35* | -3 | 1 | 42*

Assay outcomes: PubChem BioAssay, Sanford-Burnham Center for Chemical Genomics
